Measured values reported in ChEMBL document CHEMBL1122917, “Vinblastin-23-oyl amino acid derivatives: chemistry, physicochemical data, toxicity, and antitumor activities against P388 and L1210 leukemias” (J Med Chem, 1985).
Values joined by “and” are separate entries in the source; they are usually repeats but may differ in a detail not shown here. Equal values may be shown once.

Experiments:
[1] = Acute iv toxicity against CD1 strain of 40 mice after 4 doses of injection; assay type: organism-based; settings: CD1, mouse, in vivo
How it was run: (§1)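 Acute toxicity in Swiss, CD1 or NMRI mice. Drugs given iv as sulfate salts. LD50 taken at day 14 from several dose levels, with 40–[…] mice per drug and strain.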

[2] = Acute iv toxicity against Swiss strain of 40 mice after 4 doses of injection; assay type: organism-based; settings: mouse, in vivo; how it was run: as §1
[3] = Acute iv toxicity against NMRI strain of 100 mice after 7 doses of injection; assay type: organism-based; settings: mouse, in vivo; how it was run: as §1
[4] = tested on: Mus musculus; experiment: Percent increase in life span at dose 6 mg/kg/day in 10 mice implanted with P388 leukemia cell line; assay type: functional
How it was run: (§2)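 Female DBA2 mice inoculated iv on day 0 with 10^4 P388 cells; single iv treatment on day 1 with drug as sulfate salt in physiological saline. Survival followed; %ILS from all deaths and survivors as (T/C × 100) − 100, maximal MST 30 days; survivors counted on days 30 and 60. Most experiments confirmed three times.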

[5] = tested on: Mus musculus; experiment: Percent increase in life span of DBA2 mice after inoculation with L1210 leukemia intravenously at a dose of 8 mg/kg per day; assay type: functional; settings: route intravenous
How it was run: (§3)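 Female DBA2 mice inoculated iv on day 0 with 10^4 L1210 cells; drugs given iv as sulfate salts in physiological saline, mostly once on day 1. %ILS from all deaths and survivors as (T/C × 100) − 100; survivors scored on days 30 and 60.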

[6] = tested on: Mus musculus; experiment: Percent increase in life span of DBA2 mice after inoculation with L1210 leukemia intravenously at a dose of 9 mg/kg per day; assay type: functional; settings: route intravenous; how it was run: as §3
[7] = tested on: Mus musculus; experiment: Percent increase in life span of DBA2 mice after inoculation with L1210 leukemia intravenously at a dose of 4 mg/kg per day; assay type: functional; settings: route intravenous; how it was run: as §3
[8] = tested on: Mus musculus; experiment: Percent increase in life span of DBA2 mice after inoculation with L1210 leukemia intravenously at a dose of 5 mg/kg per day; assay type: functional; settings: for ILS at 5 mg/kg/day: Mus musculus, L1210, iv; how it was run: as §3
[9] = tested on: Mus musculus; experiment: Percent increase in life span of DBA2 mice after inoculation with L1210 leukemia intravenously at a dose of 7 mg/kg per day; assay type: functional; settings: route intravenous; how it was run: as §3
[10] = tested on: Mus musculus; experiment: Number of survivors on 60th day at dose 6 mg/kg/day in 10 mice implanted with P388 leukemia cell line; 0/10; assay type: functional
[11] = tested on: Mus musculus; experiment: Percent increase in life span at dose 7 mg/kg/day in 10 mice implanted with P388 leukemia cell line; assay type: functional; how it was run: as §2
[12] = tested on: Mus musculus; experiment: Percent increase in life span at dose 8 mg/kg/day in 10 mice implanted with P388 leukemia cell line; assay type: functional; how it was run: as §2
[13] = tested on: Mus musculus; experiment: Number of survivors of DBA2 mice on 30th day after inoculation with L1210 leukemia cell line intravenously at a dose of 4 mg/kg/day; 0/10; assay type: functional; settings: route intravenous
[14] = tested on: Mus musculus; experiment: Number of survivors of DBA2 mice on 30th day after inoculation with L1210 leukemia cell line intravenously at a dose of 5 mg/kg/day; 0/10; assay type: functional; settings: route intravenous
[15] = tested on: Mus musculus; experiment: Number of survivors of DBA2 mice on 30th day after inoculation with L1210 leukemia cell line intravenously at a dose of 7 mg/kg/day; 0/10; assay type: functional; settings: route intravenous
[16] = tested on: Mus musculus; experiment: Number of survivors of DBA2 mice on 30th day after inoculation with L1210 leukemia cell line intravenously at a dose of 9 mg/kg/day; 0/10; assay type: functional; settings: route intravenous
[17] = tested on: Mus musculus; experiment: Percent increase in life span at dose 4 mg/kg/day in 10 mice implanted with P388 leukemia cell line; assay type: functional; settings: for ILS at 4 mg/kg/day: Mus musculus, P388; how it was run: as §2
[18] = tested on: Mus musculus; experiment: Percent increase in life span at dose 5 mg/kg/day in 10 mice implanted with P388 leukemia cell line; assay type: functional; how it was run: as §2
[19] = tested on: Mus musculus; experiment: Number of survivors on 60th day at dose 8 mg/kg/day in 10 mice implanted with P388 leukemia cell line; 0/10; assay type: functional; how it was run: as §2
[20] = tested on: Mus musculus; experiment: Number of survivors on 30th day at dose 4 mg/kg/day in 10 mice implanted with P388 leukemia cell line; 0/10; assay type: functional
[21] = tested on: Mus musculus; experiment: Number of survivors on 60th day at dose 7 mg/kg/day in 10 mice implanted with P388 leukemia cell line; 0/10; assay type: functional; how it was run: as §2
[22] = tested on: Mus musculus; experiment: Number of survivors of DBA2 mice on 60th day after inoculation with L1210 leukemia cell line intravenously at a dose of 4 mg/kg/day; 0/10; assay type: functional; settings: route intravenous
[23] = tested on: Mus musculus; experiment: Number of survivors of DBA2 mice on 60th day after inoculation with L1210 leukemia cell line intravenously at a dose of 5 mg/kg/day; 0/10; assay type: functional; settings: route intravenous
[24] = tested on: Mus musculus; experiment: Number of survivors of DBA2 mice on 60th day after inoculation with L1210 leukemia cell line intravenously at a dose of 6 mg/kg/day; 0/10; assay type: functional; settings: route intravenous
[25] = tested on: Mus musculus; experiment: Number of survivors of DBA2 mice on 60th day after inoculation with L1210 leukemia cell line intravenously at a dose of 7 mg/kg/day; 0/10; assay type: functional; settings: route intravenous
[26] = tested on: Mus musculus; experiment: Number of survivors of DBA2 mice on 60th day after inoculation with L1210 leukemia cell line intravenously at a dose of 8 mg/kg/day; 0/10; assay type: functional; settings: route intravenous
[27] = tested on: Mus musculus; experiment: Number of survivors of DBA2 mice on 60th day after inoculation with L1210 leukemia cell line intravenously at a dose of 9 mg/kg/day; 0/10; assay type: functional; settings: route intravenous
How it was run: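 Female DBA₂ mice received 10⁴ L1210 cells iv on day 0. Compounds were given iv as sulfate salts in physiological saline, as a single dose on day 1 (mg/kg per day). Groups were 10 mice. Survivors were counted on day 60. Cells were maintained by ip passage in DBA₂ mice.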

[28] = Acute iv toxicity against mice after a dose of injection; assay type: organism-based; settings: mouse, in vivo
[29] = tested on: Mus musculus; experiment: Percent increase in life span of DBA2 mice after inoculation with L1210 leukemia intravenously at a dose of 3 mg/kg per day; assay type: functional; settings: route intravenous; how it was run: as §3
[30] = tested on: Mus musculus; experiment: Percent increase in life span at dose 3 mg/kg/day in 10 mice implanted with P388 leukemia cell line; assay type: functional; how it was run: as §2
[31] = tested on: Mus musculus; experiment: Number of survivors on 60th day at dose 4 mg/kg/day in 10 mice implanted with P388 leukemia cell line; 0/10; assay type: functional
[32] = tested on: Mus musculus; experiment: Number of survivors on 60th day at dose 5 mg/kg/day in 10 mice implanted with P388 leukemia cell line; 0/10; assay type: functional
[33] = tested on: Mus musculus; experiment: Number of survivors of DBA2 mice on 30th day after inoculation with L1210 leukemia cell line intraperitoneally at a dose of 2 mg/kg/day; 0/10; assay type: functional; settings: route intraperitoneal
[34] = tested on: Mus musculus; experiment: Number of survivors of DBA2 mice on 30th day after inoculation with L1210 leukemia cell line intravenously at a dose of 3 mg/kg/day; 0/10; assay type: functional; settings: route intravenous
[35] = Acute iv toxicity against rat after a dose of injection; assay type: organism-based; settings: in vivo
[36] = tested on: Mus musculus; experiment: Number of survivors of DBA2 mice on 60th day after inoculation with L1210 leukemia cell line intravenously at a dose of 3 mg/kg/day; 0/10; assay type: functional; settings: route intravenous
[37] = tested on: Mus musculus; experiment: Percent increase in life span of BDF1 mice after inoculation with P388 leukemia intraperitoneally at a dose of 2 mg/kg per day; settings: P388, ip
[38] = tested on: Mus musculus; experiment: Percent increase in life span at dose 2 mg/kg/day in 10 mice implanted with P388 leukemia cell line; assay type: functional; how it was run: as §2
[39] = tested on: Mus musculus; experiment: Percent increase in life span of DBA2 mice after inoculation with L1210 leukemia intravenously at a dose of 2.5 mg/kg per day; assay type: functional; settings: route intravenous; how it was run: as §3

Structure (SMILES) | ILS at 6 mg/kg/day [4] | ILS at 4 mg/kg/day [7] | ILS at 5 mg/kg/day [8] | ILS at 7 mg/kg/day [9] | Survivors [10] | ILS at 7 mg/kg/day [11] | ILS at 8 mg/kg/day [12] | Survivors [13] | Survivors [14] | Survivors [15] | ILS at 5 mg/kg/day [18] | Survivors [20] | Survivors [22] | Survivors [23] | Survivors [25] | LD50 [28] | Survivors [33] | LD50 [35] | Survivors [36] | ILS at 2 mg/kg/day [37] | further results
CCOC(=O)[C@H](Cc1c[nH]c2ccccc12)NC(=O)[C@@]1(O)[C@H](O)[C@]2(CC)C=CCN3CC[C@@]4(c5cc([C@@]6(C(=O)OC)C[C@H]7C[N@](CCc8c6[nH]c6ccccc86)C[C@](O)(CC)C7)c(OC)cc5N(C)[C@@]14C)[C@@H]32 |  |  |  |  |  |  |  |  |  |  |  |  |  |  |  |  |  |  |  |  | LD50 [1]: 110 mg/kg; LD50 [2]: 94 mg/kg; LD50 [3]: 269 mg/kg
CCOC(=O)[C@@H](NC(=O)[C@@]1(O)[C@H](O)[C@]2(CC)C=CCN3CC[C@@]4(c5cc([C@@]6(C(=O)OC)C[C@H]7C[N@](CCc8c6[nH]c6ccccc86)C[C@](O)(CC)C7)c(OC)cc5N(C)[C@@]14C)[C@@H]32)[C@@H](C)CC | 73.5% | 20% | 36% | 27% | 0 | 56% | > 183% | 0 | 0 | 0 | 60.4% | 0 | 0 | 0 | 0 |  |  |  |  |  | ILS at 8 mg/kg/day [5]: 49%; ILS at 9 mg/kg/day [6]: 64%; Survivors [16]: 0; ILS at 4 mg/kg/day [17]: 60%; Survivors [19]: 0; Survivors [21]: 0; Survivors [24]: 0; Survivors [26]: 0; Survivors [27]: 0
CC[C@]1(O)C[C@@H]2CN(CCc3c([nH]c4ccccc34)[C@@](C(=O)OC)(c3cc4c(cc3OC)N(C)[C@H]3[C@@](O)(C(=O)OC)[C@H](OC(C)=O)[C@]5(CC)C=CCN6CC[C@]43[C@@H]65)C2)C1 [VINBLASTINE] | 48% | 31.9% | 37% | 35% | 0 | 59.3% | 72.9% | 0 | 0 | 0 | 47.1% | 0 | 0 | 0 | 0 | 10 mg/kg | 0 | 2.9 mg/kg | 0 | 54% | LD50 [1]: 28 mg/kg; LD50 [2]: 26 mg/kg; ILS at 8 mg/kg/day [5]: 57.6%; ILS at 9 mg/kg/day [6]: -21.6%; ILS at 3 mg/kg/day [29]: 30.3%; Survivors [16]: 0; ILS at 3 mg/kg/day [30]: 30.8%; ILS [17]: 42.3% and 112%; Survivors [31]: 0; Survivors [32]: 0; Survivors [34]: 0; Survivors [24]: 0; Survivors [26]: 0; Survivors [27]: 0; LD50 [3]: 27.4 mg/kg
CC[C@]1(O)C[C@H]2CN(CCc3c([nH]c4ccccc34)[C@@](C(=O)OC)(c3cc4c(cc3OC)N(C=O)[C@H]3[C@@](O)(C(=O)OC)[C@H](OC(C)=O)[C@]5(CC)C=CCN6CC[C@]43[C@@H]65)C2)C1 [VINCRISTINE] |  | 24% | 36% |  |  |  |  | 0 | 0 |  |  |  | 0 | 0 |  | 1 mg/kg | 0 | 1 mg/kg | 0 | 53% | ILS at 3 mg/kg/day [29]: 28.8%; ILS at 2 mg/kg/day [38]: -46%; ILS at 2.5 mg/kg/day [39]: 30%; Survivors [34]: 0
CC[C@]1(O)C[C@@H]2CN(CCc3c([nH]c4ccccc34)[C@@](C(=O)OC)(c3cc4c(cc3OC)N(C)[C@H]3[C@@](O)(C(N)=O)[C@H](O)[C@]5(CC)C=CCN6CC[C@]43[C@@H]65)C2)C1 [VINDESINE] | 32% |  |  | -9.1% | 0 | 24% | -46% |  | 0 | 0 | 30.2% | 0 |  | 0 | 0 | 6.3 mg/kg | 0 | 2.6 mg/kg | 0 | 89.5% | ILS ([8]; route intravenous): 11.5% and 25.7%; ILS at 2 mg/kg/day [38]: 27.1%; ILS at 3 mg/kg/day [30]: 23%; ILS at 4 mg/kg/day [17]: 25.5%; ILS at 2.5 mg/kg/day [39]: 13.3%; Survivors [19]: 0; Survivors [31]: 0; Survivors [32]: 0; Survivors [21]: 0
